From article PMC11047177 (ESMO Open, 2024)
“Also recorded” adds a separate entry of the source.

Tests used:
[1] = Plasma PF-06939999 pharmacokinetics, noncompartmental; assay type: in vivo, human
In short: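 Test compound given orally on an empty stomach. Part 1 had intensive plasma sampling on cycle 1 day 1 and day 15; part 2 had sparse sampling. Plasma was assayed by a validated method with LLOQ 0.250 ng/ml; values below LLOQ were set to zero for summaries. Noncompartmental analysis was done within a dosing interval. Rac was based on AUCτ. Parameters were summarised by dose, cycle and day as geometric means.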

[2] = test system: SW1990 and A427 xenograft; assay: Preclinical mouse xenograft models; assay type: in vivo; conditions: corresponding to a 70% (or greater) inhibition of plasma SDMA; data not shown
PRMT5 = PRMT5 (Homo sapiens, UniProt O14744); assay: Plasma SDMA pharmacodynamics by LC/MS; assay type: in vivo
PRMT5, sequence (O14744 whole entry): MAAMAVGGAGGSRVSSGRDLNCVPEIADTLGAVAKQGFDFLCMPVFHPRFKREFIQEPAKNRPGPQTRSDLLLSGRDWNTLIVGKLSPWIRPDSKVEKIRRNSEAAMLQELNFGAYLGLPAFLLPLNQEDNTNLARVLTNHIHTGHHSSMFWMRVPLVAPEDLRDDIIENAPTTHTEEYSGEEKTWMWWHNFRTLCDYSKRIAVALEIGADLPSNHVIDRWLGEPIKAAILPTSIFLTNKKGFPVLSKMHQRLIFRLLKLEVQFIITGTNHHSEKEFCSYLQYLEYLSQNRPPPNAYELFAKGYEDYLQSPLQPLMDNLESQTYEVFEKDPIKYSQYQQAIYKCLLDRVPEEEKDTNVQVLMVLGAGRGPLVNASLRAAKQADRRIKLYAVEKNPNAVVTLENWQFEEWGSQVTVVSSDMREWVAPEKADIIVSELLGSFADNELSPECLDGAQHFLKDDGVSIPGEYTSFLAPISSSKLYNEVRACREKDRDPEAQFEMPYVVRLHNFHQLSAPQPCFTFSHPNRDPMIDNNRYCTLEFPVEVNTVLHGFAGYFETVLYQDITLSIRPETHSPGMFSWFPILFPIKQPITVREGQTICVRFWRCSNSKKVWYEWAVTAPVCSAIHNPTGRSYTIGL
PRMT5, sequence (Q9BQA1 whole entry partner): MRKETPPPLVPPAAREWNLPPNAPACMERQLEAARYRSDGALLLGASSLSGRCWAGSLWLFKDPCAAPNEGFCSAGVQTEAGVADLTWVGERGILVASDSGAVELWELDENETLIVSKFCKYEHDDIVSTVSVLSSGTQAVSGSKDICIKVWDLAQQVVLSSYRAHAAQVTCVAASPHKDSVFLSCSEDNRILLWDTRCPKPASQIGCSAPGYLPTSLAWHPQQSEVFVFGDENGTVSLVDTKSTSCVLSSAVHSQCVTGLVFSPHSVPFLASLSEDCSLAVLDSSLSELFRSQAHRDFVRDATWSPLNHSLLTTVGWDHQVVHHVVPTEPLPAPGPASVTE
In short: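 Plasma SDMA, a catabolic product of PRMT5 activity, was measured by LC/MS during oral test-compound dosing. Part 1 samples: pre-dose, 2 and 6 h on C1D1; 12 h C1D1 or pre-dose C1D2; pre-dose C1D8; pre-dose, 2 and 6 h on C1D15; pre-dose C1D22, C2D1 and C3D1. Part 2 samples: pre-dose C1D1, C1D8, C1D15, C1D22, C2D1, C3D1 and end of treatment.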

## Cc1ncnc2c1ccn2[C@@H]1C[C@H](Oc2cc(C(F)F)c(F)c3c2CNCC3)[C@@H](O)[C@H]1O [PF-06939999]
[1]; 0.5 mg q.d. to 6 mg b.i.d.
  Dose dependence of exposure (AUCτ and Cmax): exposure increased with dose; also recorded: increased in a dose-dependent manner
[1]; RP2D, 6 mg q.d.
  Variability of AUCτ: 38%
  Variability of Cmax: 26%
[1]; b.i.d. and q.d. regimens
  Time to steady-state PK: ≤ 15 days
[1]; indicated by Rac after b.i.d. dosing
  Effective half-life: > 24 h
[2]
  Tumor growth inhibition: ~100%
PRMT5; 14-28 days post-dose, 0.5 mg q.d. or b.i.d.
  Plasma SDMA inhibition: ~60%
PRMT5; RP2D, 6 mg q.d.
  Plasma SDMA inhibition: around 80%
